Key:
MDA-MB-231 cells = assay: Annexin V-FITC/PI apoptosis assay by flow cytometry; format: cell-based, Human; details: 48 hours
Procedure, shortened: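 MDA-MB-231 cells seeded at 1 × 10^5 per well in 6-well plates; 24 h after serum removal, exposed to test compound (20–40 μM) for 48 h against a 0.1% DMSO control. Trypsinised, washed in cold PBS, stained with Annexin V-FITC and PI (50 μg mL–1) in binding buffer for 20 min in the dark at 0 °C. Flow cytometry gated viable, early-apoptotic, late-apoptotic and necrotic fractions. 3 independent experiments; one-way ANOVA with Fisher's PLSD.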

[1] = test system: MDA-MB-231 breast cancer cells; assay: MTS cell proliferation/viability assay, MDA-MB-231; format: cell-based, Human; details: for antiproliferative activity (in words): MDA-MB-231, 50 μM, 48 hours, MTS
Procedure, shortened: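 MDA-MB-231 cells cultured in DMEM with 10% FBS and 1% penicillin/streptomycin at 37 °C, 5% CO2; seeded at 7 × 10^3 per well. Serum removed after 24 h, then test compound at 1–50 μM in DMSO (max 0.1%) for 48 h, with a solvent-only control. MTS reagent 4 h at 37 °C, OD 550 nm. Blank-subtracted values normalised to DMSO (100%); triplicates; IC50 by nonlinear regression.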

VERO cells = assay: Cytotoxicity against GFP-expressing VERO cells; format: cell-based, African Green Monkey; details: 50 μg mL^–1 (158 μM for 2c, 139 μM for 3), 4 days
[2] = test system: MCF-7 breast cancer cells; assay: MTS cell proliferation assay, MCF-7; format: cell-based, human; details: MCF-7, highest concentration tested 50 μM, 48 h
Procedure, shortened: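 MCF-7 cells seeded at 7 × 10^3 per well; serum withdrawn after 24 h, then exposed 48 h to test compound at 10–50 μM in DMSO (max 0.1%), with a solvent-only control. MTS reagent added; absorbance read at 550 nm after 4 h at 37 °C. Blank-subtracted values normalised to DMSO control (100%); triplicates.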

[3] = test system: leukaemia, colon, renal and melanoma cancer cell lines; assay: NCI anti-cancer screen, summary over cell line groups; format: cell-based; details: read-out: IC50 values

SMILES	reduction of VERO cell viability (VERO cells)	antiproliferative activity (in words) [1]	other results
C[C@]1(NC(=O)CCl)C2CC[C@@]3(C)N=C(CCl)C1CC3C2 (stereo partly drawn) [Compound 2c, Exo-11-chloroacetamido-4,endo-11-dimethyl-2-chloromethyl-3-azatricyclo[5.3.1.0^4,9]undec-2-ene]	84 % of control	–	increase of population of cells in early apoptosis (MDA-MB-231 cells; 20 μM): 21%; increase of population of cells in early apoptosis (MDA-MB-231 cells; 40 μM): 31%; MDA-MB-231 cell viability ([1]; at 20 μM): 90 % of control; antiproliferative activity (in words) [2]: no antiproliferative activities
COC(=O)/C=C1\C(=O)C=C2C3CC4CC(CCC4(C)N21)C3(C)NC(C)=O (stereo not shown) [Compound 3]	77 % of control	–	IC50 [3]: < 10 µM
CC(=O)N[C@@]1(C)C2CC[C@@]3(C)N=C(CCl)C1CC3C2 (stereo partly drawn) [Compound 8, Exo-11-acetamido-4,endo-11-dimethyl-2-chloromethyl-3-azatricyclo[5.3.1.0^4,9]undec-2-ene]	–	lack of activity	–
CC(=O)N[C@@]1(C)C2CC[C@@]3(C)N[C@@H](CCl)C1CC3C2 (stereo partly drawn) [Compound 9, Exo-11-acetamido-4,endo-11-dimethyl-2-chloromethyl-3-azatricyclo[5.3.1.0^4,9]undecane]	–	lack of activity	–
COC(=O)C[C@H]1C(=O)C=C2C3CC4CC(CC[C@@]4(C)N21)[C@]3(C)NC(C)=O (stereo partly drawn) [Compound 10, Methyl(E)-[exo-11-acetylamino-9α,endo-11-dimethyl-2-oxo-1,2,4,5,5α,6,7,8,9,9α-decahydro-4,7-methanopyrrolo[1,2-a]-quinolin-1-ylidane]ethanoate]	–	lack of activity	–
